Peptide text beside a SMILES is read from it.

For this test, the species on record is Cavia porcellus. Description: Relative narcotic agonistic activity was performed by inhibition of electrically evoked contractions compared with [Met5]-enkephalin (100%) in guinea pig ileum. Type of test: functional. On the set-up: scale not given: the % may be the effect or the level left. In outline:
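Isolated guinea pig ileum; inhibition of electrically evoked contractions as agonist read-out. Single pulses of 4-ms duration at 3 to 6 V; isometric contractions recorded. Potency expressed relative to [Met5]enkephalin taken as 100%.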
`CC(C)C[C@H](NC(=O)[C@H](Cc1ccccc1)NC(=O)CNC(=O)CNC(=O)[C@@H](N)Cc1ccc(O)cc1)C(=O)O` [ENKEPHALIN]: the Activity came out at 24%.

On to `COc1ccc(C[C@H](N)C(=O)NCC(=O)NCC(=O)N[C@@H](Cc2ccccc2)C(=O)N[C@@H](CCSC)C(=O)O)cc1`, for which the Activity is on record as 2%. To `CC(C)C[C@H](NC(=O)[C@H](Cc1c[nH]c2ccccc12)NC(=O)CNC(=O)CNC(=O)[C@@H](N)Cc1ccc(O)cc1)C(=O)O` belongs 10%; to `CC(C)C[C@@H](C(=O)O)N(C)C(=O)[C@H](Cc1ccccc1)NC(=O)CNC(=O)CNC(=O)[C@@H](N)Cc1ccc(O)cc1`, 70%. The same measure for `CSCC[C@H](NC(=O)[C@H](Cc1c[nH]c2ccccc12)NC(=O)CNC(=O)CNC(=O)[C@@H](N)Cc1ccc(O)cc1)C(=O)O` (H-YGGWM-OH): 27%; for `CC(C)C[C@@H](C(=O)O)N(C)C(=O)[C@H](Cc1c[nH]c2ccccc12)NC(=O)CNC(=O)CNC(=O)[C@@H](N)Cc1ccc(O)cc1`: 4%.

Molecule `CSCC[C@H](NC(=O)[C@H](Cc1ccccc1)NC(=O)CNC(=O)CNC(=O)[C@@H](N)Cc1ccc(O)cc1)C(=O)O` showed an Activity of 100%. The same measure for `CSCC[C@H](NC(=O)[C@H](Cc1c[nH]c2ccccc12)N(C)C(=O)CNC(=O)CNC(=O)[C@@H](N)Cc1ccc(O)cc1)C(=O)O`: 39%; for `COc1ccc(C[C@H](N)C(=O)NCC(=O)NCC(=O)N[C@@H](Cc2c[nH]c3ccccc23)C(=O)N[C@@H](CCSC)C(=O)O)cc1`: 0.5%; for `N[C@@H](Cc1ccc(O)cc1)C(=O)NCC(=O)NCC(=O)N[C@@H](Cc1c[nH]c2ccccc12)C(=O)N1CCC[C@H]1C(=O)O`: 1%. To `N[C@@H](Cc1ccc(O)cc1)C(=O)NCC(=O)NCC(=O)N[C@@H](Cc1ccccc1)C(=O)N1CCC[C@H]1C(=O)O` belongs 1%.
